Experimental data: ChEMBL document CHEMBL1938239, “Novel analgesic/anti-inflammatory agents: diarylpyrrole acetic esters endowed with nitric oxide releasing properties” (J Med Chem, 2011)
Active and inactive are the calls of the source. No cut-off for these calls is given here.

What was measured:
J774 = assay: Selectivity ratio of IC50 for COX1 in mouse J774 cells to IC50 for COX2 in mouse J774 cells; type: cell-based
Outline: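 Ratio of J774 IC50s, COX-1 over COX-2. For COX-1, cells were pretreated with compound for 15 min, then given 15 μM arachidonic acid for 30 min at 37 °C. For COX-2, cells received E. coli LPS 10 μg/mL for 24 h with compound at 0.01–10 μM. PGE2 was measured by RIA in triplicate wells over three experiments. IC50 came from a sigmoidal fit.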

[1] = molecular target: Prostaglandin G/H synthase 1 (Homo sapiens, UniProt P23219); assay: Inhibition of platelet COX1-mediated TXB2 production in LPS-induced human whole blood after 60 mins by radioimmunoassay; type: tissue-based
Rattus norvegicus [2] = assay: Antiinflammatory activity against carrageenan-induced paw edema in Sprague-Dawley rat assessed as paw weight at 30 mg/kg, po administered 4 hrs post challenge measured after 120 mins (reference value: 31.8+/-2.5 g); type: functional
[3] = molecular target: T1, Prostaglandin G/H synthase 1 (Mus musculus, UniProt P22437); assay: Inhibition of COX-1-mediated PGE2 production in arachidonic acid-stimulated mouse J774 cells incubated for 15 mins prior to arachidonic acid-challenge by radioimmunoassay; type: cell-based
T1 sequence (P22437 whole entry): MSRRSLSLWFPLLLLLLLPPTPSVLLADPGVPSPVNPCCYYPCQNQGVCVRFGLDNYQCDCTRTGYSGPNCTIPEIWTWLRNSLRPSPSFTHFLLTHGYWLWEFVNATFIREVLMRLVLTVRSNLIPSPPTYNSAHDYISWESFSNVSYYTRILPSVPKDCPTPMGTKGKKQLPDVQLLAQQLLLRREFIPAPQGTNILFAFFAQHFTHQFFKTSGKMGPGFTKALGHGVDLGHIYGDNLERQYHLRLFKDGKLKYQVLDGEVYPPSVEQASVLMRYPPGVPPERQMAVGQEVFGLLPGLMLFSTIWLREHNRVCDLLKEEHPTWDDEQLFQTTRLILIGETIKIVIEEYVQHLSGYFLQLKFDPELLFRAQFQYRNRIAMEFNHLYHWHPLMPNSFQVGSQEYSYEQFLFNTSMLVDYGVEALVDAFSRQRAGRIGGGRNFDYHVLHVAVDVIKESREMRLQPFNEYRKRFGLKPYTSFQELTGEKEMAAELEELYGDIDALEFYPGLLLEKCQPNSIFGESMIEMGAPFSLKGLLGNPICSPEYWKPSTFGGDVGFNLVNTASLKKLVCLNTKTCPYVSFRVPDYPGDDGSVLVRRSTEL
Outline: (§1)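 J774 murine macrophages grown in DMEM with 10% FBS and allowed to adhere for 2 h at 37 °C. Cells were pretreated with compound at 10 μM for 15 min, then given 15 μM arachidonic acid for 30 min at 37 °C. Where inhibition exceeded 50%, 0.01–1 μM was also tested. Supernatant PGE2 was measured by RIA as % inhibition versus control, in triplicate wells over three experiments. IC50 came from a sigmoidal variable-slope fit.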

Rattus norvegicus [4] = assay: Antiinflammatory activity against carrageenan-induced paw edema in Sprague-Dawley rat assessed as paw weight at 30 mg/kg, po administered 4 hrs post challenge measured after 30 mins (reference value: 31.8+/-2.5 g); type: functional
Rattus norvegicus [5] = assay: Antiinflammatory activity against carrageenan-induced paw edema in Sprague-Dawley rat assessed as paw weight at 30 mg/kg, po administered 4 hrs post challenge measured after 60 mins (reference value: 31.8+/-2.5 g); type: functional
Mus musculus [6] = assay: Analgesic activity in Swiss albino mouse abdominal constriction model assessed as reduction in acetic acid-induced writhing response at 30 mg/kg, po administered 30 mins prior to acetic acid-challenge measured after 5 mins relative to vehicle-treated control; type: functional, Abdomen; set-up: scale not given: the % may be the effect or the level left
Outline: (§2)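 Male Swiss albino mice (23−25 g); 0.6% acetic acid (10 mL/kg) injected ip. Stretching movements counted for 10 min, starting 5 min after administration. Oral doses in carboxymethylcellulose (CMC) vehicle, compared with vehicle-treated mice.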

[7] = molecular target: T2, Prostaglandin G/H synthase 1 (Mus musculus) (UniProt P22437); assay: Inhibition of COX-1-mediated PGE2 production in arachidonic acid-stimulated mouse J774 cells at 10 uM incubated for 15 mins prior to arachidonic acid-challenge by radioimmunoassay; type: cell-based
T2 sequence (whole entry): T1 sequence (P22437 whole entry)
Outline: as §1, with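 “h” for “h at 37 °C. Cells were pretreated with compound at 10 μM for 15 min, then given 15 μM arachidonic acid for 30 min”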

Rattus norvegicus [8] = assay: Antiinflammatory activity against carrageenan-induced edema in Sprague-Dawley rat assessed as right hind paw volume at 30 mg/kg, po administered 4 hrs post challenge measured after 60 mins; type: functional
Outline: (§3)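 Rats received intraplantar carrageenan. Right hind paw volume was measured 4 h after the carrageenan injection and compared with saline/carrageenan-treated controls. Oral dosing in CMC vehicle; volume recorded at 60 min after treatment.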

[9] = molecular target: T3, Prostaglandin G/H synthase 2 (Homo sapiens, UniProt P35354); assay: Inhibition of COX2-mediated PGE2 production in LPS-induced human whole blood after 60 mins by radioimmunoassay
T3 sequence (P35354 whole entry): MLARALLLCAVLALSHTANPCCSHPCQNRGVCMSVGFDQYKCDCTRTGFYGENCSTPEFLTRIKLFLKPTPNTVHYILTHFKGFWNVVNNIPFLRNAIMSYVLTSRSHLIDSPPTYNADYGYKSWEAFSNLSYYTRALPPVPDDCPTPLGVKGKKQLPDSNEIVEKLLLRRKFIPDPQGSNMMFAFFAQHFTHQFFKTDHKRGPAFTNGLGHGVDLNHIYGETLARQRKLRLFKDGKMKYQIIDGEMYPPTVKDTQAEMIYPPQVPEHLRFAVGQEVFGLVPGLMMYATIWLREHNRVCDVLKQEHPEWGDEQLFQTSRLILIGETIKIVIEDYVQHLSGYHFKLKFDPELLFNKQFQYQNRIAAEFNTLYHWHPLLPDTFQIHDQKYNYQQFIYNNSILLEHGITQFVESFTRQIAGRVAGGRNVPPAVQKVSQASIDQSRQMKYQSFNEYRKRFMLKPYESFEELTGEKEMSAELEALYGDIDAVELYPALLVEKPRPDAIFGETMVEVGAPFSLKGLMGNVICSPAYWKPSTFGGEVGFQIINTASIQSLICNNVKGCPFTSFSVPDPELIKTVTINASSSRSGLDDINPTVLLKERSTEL

Rattus norvegicus [10] = assay: Analgesic activity in Sprague-Dawley rat assessed as reduction in carrageenan-induced paw hyperalgesia at 30 mg/kg, po administered 4 hrs post challenge measured after 30 mins relative to vehicle-treated control; set-up: scale not given: the % may be the effect or the level left
Aorta [11] = assay: Vasorelaxation activity against KCl-induced contraction in isolated Wistar rat thoracic endothelium-denulated aortic rings; type: functional, tissue-based
Outline: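 Endothelium-denuded thoracic aortic rings from male Wistar rats (250−350 g); denudation confirmed by <10% relaxation to 10 μM ACh. Rings precontracted with 30 mM KCl; compound added at 3-fold increasing concentrations, 1 nM to 10 μM. Isometric tension recorded. Emax given as % of KCl tone; pIC50 derived. Mean ± standard error of 6−10 experiments; repeated with 1 μM ODQ.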

Rattus norvegicus [12] = assay: Antiinflammatory activity against carrageenan-induced edema in Sprague-Dawley rat assessed as right hind paw volume at 40 mg/kg, po administered 4 hrs post challenge measured after 60 mins; type: functional; outline: as §3
Rattus norvegicus [13] = assay: Antiinflammatory activity against carrageenan-induced paw edema in Sprague-Dawley rat assessed as paw weight at 20 mg/kg, po administered 4 hrs post challenge measured after 30 mins (reference value: 32.6+/-2.7 g); type: functional
Rattus norvegicus [14] = assay: Antiinflammatory activity against carrageenan-induced paw edema in Sprague-Dawley rat assessed as paw weight at 40 mg/kg, po administered 4 hrs post challenge measured after 30 mins (reference value: 29.8+/-3.1 g); type: functional
Rattus norvegicus [15] = assay: Antiinflammatory activity against carrageenan-induced paw edema in Sprague-Dawley rat assessed as paw weight at 20 mg/kg, po administered 4 hrs post challenge measured after 60 mins (reference value: 32.6+/-2.7 g); type: functional
Rattus norvegicus [16] = assay: Antiinflammatory activity against carrageenan-induced paw edema in Sprague-Dawley rat assessed as paw weight at 40 mg/kg, po administered 4 hrs post challenge measured after 60 mins (reference value: 29.8+/-3.1 g); type: functional
Aorta [17] = assay: Vasorelaxation activity against KCl-induced contraction in isolated Wistar rat thoracic endothelium-denulated aortic rings in the presence of guanylate cyclase inhibitor ODQ; type: functional, tissue-based
Outline: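 Thoracic aortic rings from male Wistar rats (250–350 g), endothelium removed by rubbing; rings relaxing ≥10% to ACh 10 μM on KCl 30 mM tone were discarded. ODQ 1 μM was incubated, then rings were contracted with KCl 30 mM and given 3-fold increasing concentrations of 1 nM–10 μM.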

Rattus norvegicus [18] = assay: Antiinflammatory activity against carrageenan-induced edema in Sprague-Dawley rat assessed as right hind paw volume at 100 mg/kg, po administered 4 hrs post challenge measured after 60 mins; type: functional; outline: as §3
Rattus norvegicus [19] = assay: Antiinflammatory activity against carrageenan-induced edema in Sprague-Dawley rat assessed as right hind paw volume at 20 mg/kg, po administered 4 hrs post challenge measured after 60 mins; type: functional; outline: as §3
Rattus norvegicus [20] = assay: Antiinflammatory activity against carrageenan-induced paw edema in Sprague-Dawley rat assessed as paw weight at 100 mg/kg, po administered 4 hrs post challenge measured after 60 mins (reference value: 31.9+/-3.0 g); type: functional
Rattus norvegicus [21] = assay: Antiinflammatory activity against carrageenan-induced paw edema in Sprague-Dawley rat assessed as paw weight at 100 mg/kg, po administered 4 hrs post challenge measured after 30 mins (reference value: 31.9+/-3.0 g); type: functional
Mus musculus [22] = assay: Analgesic activity in Swiss albino mouse abdominal constriction model assessed as reduction in acetic acid-induced writhing response for 10 mins at 40 mg/kg, po administered 30 mins prior to acetic acid-challenge measured after 5 mins relative to vehicle-treated control; type: functional, Abdomen; set-up: scale not given: the % may be the effect or the level left; outline: as §2
Rattus norvegicus [23] = assay: Antiinflammatory activity against carrageenan-induced paw edema in Sprague-Dawley rat assessed as paw weight at 20 mg/kg, po administered 4 hrs post challenge measured after 30 mins (reference value: 62.6+/-3.1 g); type: functional
Rattus norvegicus [24] = assay: Antiinflammatory activity against carrageenan-induced paw edema in Sprague-Dawley rat assessed as paw weight at 20 mg/kg, po administered 4 hrs post challenge measured after 60 mins (reference value: 62.6+/-3.1 g); type: functional
Rattus norvegicus [25] = assay: Antiinflammatory activity against carrageenan-induced paw edema in Sprague-Dawley rat assessed as paw weight at 40 mg/kg, po administered 4 hrs post challenge measured after 30 mins (reference value: 61.3+/-3.0 g); type: functional
Rattus norvegicus [26] = assay: Antiinflammatory activity against carrageenan-induced paw edema in Sprague-Dawley rat assessed as paw weight at 40 mg/kg, po administered 4 hrs post challenge measured after 60 mins (reference value: 61.3+/-3.0 g); type: functional
Mus musculus [27] = assay: Analgesic activity in Swiss albino mouse abdominal constriction model assessed as reduction in acetic acid-induced writhing response for 10 mins at 20 to 40 mg/kg, po administered 30 mins prior to acetic acid-challenge measured after 5 mins relative to vehicle-treated control; type: functional, organism-based; conditions: Abdomen; outline: as §2
Rattus norvegicus [28] = assay: Antiinflammatory activity against carrageenan-induced paw edema in Sprague-Dawley rat assessed as paw weight at 20 mg/kg, po administered 4 hrs post challenge measured after 120 mins (reference value: 62.6+/-3.1 g); type: functional
Rattus norvegicus [29] = assay: Antiinflammatory activity against carrageenan-induced paw edema in Sprague-Dawley rat assessed as paw weight at 40 mg/kg, po administered 4 hrs post challenge measured after 120 mins (reference value: 61.3+/-3.0 g); type: functional
Rattus norvegicus [30] = assay: Antiinflammatory activity against carrageenan-induced paw edema in Sprague-Dawley rat assessed as paw weight at 10 mg/kg, po administered 4 hrs post challenge measured after 30 mins (reference value: 61.5+/-3.4 g); type: functional
Rattus norvegicus [31] = assay: Antiinflammatory activity against carrageenan-induced paw edema in Sprague-Dawley rat assessed as paw weight at 10 mg/kg, po administered 4 hrs post challenge measured after 60 mins (reference value: 61.5+/-3.4 g); type: functional
Rattus norvegicus [32] = assay: Antiinflammatory activity against carrageenan-induced edema in Sprague-Dawley rat assessed as right hind paw volume at 10 mg/kg, po administered 4 hrs post challenge measured after 60 mins; type: functional; outline: as §3
Rattus norvegicus [33] = assay: Antiinflammatory activity against carrageenan-induced paw edema in Sprague-Dawley rat assessed as paw weight at 10 mg/kg, po administered 4 hrs post challenge measured after 120 mins (reference value: 61.5+/-3.4 g); type: functional

Sequence of Prostaglandin G/H synthase 1 (Homo sapiens, UniProt P23219) (P23219 whole entry): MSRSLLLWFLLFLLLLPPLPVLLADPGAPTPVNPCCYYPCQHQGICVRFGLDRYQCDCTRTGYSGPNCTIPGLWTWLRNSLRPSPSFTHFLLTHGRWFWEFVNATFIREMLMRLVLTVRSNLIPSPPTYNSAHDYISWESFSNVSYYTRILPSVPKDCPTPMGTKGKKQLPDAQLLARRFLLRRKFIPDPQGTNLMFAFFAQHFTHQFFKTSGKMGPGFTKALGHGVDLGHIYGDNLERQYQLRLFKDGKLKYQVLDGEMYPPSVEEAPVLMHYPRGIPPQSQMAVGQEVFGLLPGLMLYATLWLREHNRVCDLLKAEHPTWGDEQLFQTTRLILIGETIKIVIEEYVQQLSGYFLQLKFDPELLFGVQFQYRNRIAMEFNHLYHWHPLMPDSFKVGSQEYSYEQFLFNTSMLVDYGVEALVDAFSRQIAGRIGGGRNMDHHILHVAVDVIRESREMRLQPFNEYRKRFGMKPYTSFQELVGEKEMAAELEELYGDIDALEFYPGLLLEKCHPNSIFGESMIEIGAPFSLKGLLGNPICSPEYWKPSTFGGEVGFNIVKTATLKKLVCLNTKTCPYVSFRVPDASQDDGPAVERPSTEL

SMILES: Cc1c(CC(=O)OCCO)cc(-c2ccc(S(C)(=O)=O)cc2)n1-c1cccc(F)c1
- Ratio IC50 (J774): > 118
- IC50 [1]: 12.2 µM
- Activity (Rattus norvegicus [2]): 39.3 g
- IC50 [3]: > 10 µM
- Activity (Rattus norvegicus [4]): 55.7 g
- Activity (Rattus norvegicus [5]): 52.3 g
- Activity (Mus musculus [6]): 70%
- inhibition [7]: 33%
- Activity (Rattus norvegicus [8]): 2.51 mL
- IC50 [9]: 1.7 µM
- Activity (Rattus norvegicus [10]): 80%

SMILES: Cc1c(CC(=O)OCCO[N+](=O)[O-])cc(-c2ccc(S(C)(=O)=O)cc2)n1-c1cccc(F)c1
- IC50 (Aorta [11]): 0.331 µM
- Ratio IC50 (J774): > 526
- Activity (Rattus norvegicus [12]): 2.17 mL
- IC50 [1]: 9.6 µM
- Activity (Rattus norvegicus [13]): 40.1 g
- Activity (Rattus norvegicus [14]): 54.1 g
- Activity (Rattus norvegicus [15]): 35.3 g
- Activity (Rattus norvegicus [16]): 38.7 g
- Activity (Aorta [17]): inactive
- Activity (Rattus norvegicus [18]): 1.88 mL
- IC50 [3]: > 10 µM
- Activity (Rattus norvegicus [19]): 2.52 mL
- Activity (Rattus norvegicus [20]): 36.5 g
- Activity (Rattus norvegicus [21]): 57.2 g
- inhibition [7]: 36%
- Activity (Mus musculus [22]): 70%
- IC50 [9]: 3.2 µM

SMILES: Cc1c(CC(=O)OCCCO)cc(-c2ccc(S(C)(=O)=O)cc2)n1-c1cccc(F)c1
- Activity (Rattus norvegicus [23]): 41.2 g
- Ratio IC50 (J774): > 435
- Activity (Rattus norvegicus [24]): 45.8 g
- Activity (Rattus norvegicus [25]): 43.1 g
- Activity (Rattus norvegicus [26]): 48.8 g
- IC50 [3]: > 10 µM
- Activity (Mus musculus [27]): inactive
- Activity (Rattus norvegicus [28]): 36.4 g
- inhibition [7]: 0%
- Activity (Rattus norvegicus [29]): 44.4 g

SMILES: Cc1ccc(-c2cc(C(F)(F)F)nn2-c2ccc(S(N)(=O)=O)cc2)cc1 [CELECOXIB]
- Activity (Rattus norvegicus [30]): 54.3 g
- Activity (Rattus norvegicus [31]): 57.1 g
- Activity (Rattus norvegicus [32]): 1.36 mL
- Activity (Rattus norvegicus [33]): 54.9 g
